An excerpt weighted towards active compounds, which were near 3.1% of everything screened.
NadD block – blocks S. aureus nicotinate mononucleotide adenylyltransferase. AID 602399. purified NadD enzyme, colorimetric absorbance read-out. inhibition, % at 20 µM. 360,000 compounds, 0.78% hits; in the data active = inhibition above about 26%
PP1 inh – PP1-alpha (human) inhibition in PP5 counter-screen. P62136. purified PP1alpha, OMFP fluorescence. inhibition, % at 6.7 µM. 320,000 compounds, 0.9% hits. AID 2235;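 active = inhibition above the mean inhibition of all tested compounds plus 3 SD, computed separately for each screening campaign, cut at about 15% in these data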
Target sequence (P62136 whole entry, looked up): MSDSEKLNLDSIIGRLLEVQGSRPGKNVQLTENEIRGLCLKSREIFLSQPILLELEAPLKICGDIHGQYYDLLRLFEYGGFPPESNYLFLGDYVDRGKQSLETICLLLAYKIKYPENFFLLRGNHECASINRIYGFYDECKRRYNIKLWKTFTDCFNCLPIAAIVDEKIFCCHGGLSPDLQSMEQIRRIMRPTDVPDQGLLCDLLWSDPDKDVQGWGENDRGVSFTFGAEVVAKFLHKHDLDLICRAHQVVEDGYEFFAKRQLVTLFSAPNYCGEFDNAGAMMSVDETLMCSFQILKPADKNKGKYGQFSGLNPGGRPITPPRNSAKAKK
Fh CTSL1 inh – blocks F. hepatica cathepsin L1 in PFM18AAP counter-screen | AID 1906 | inhibition, % at 5.96 µM | recombinant F. hepatica cathepsin L1, Z-Leu-Arg-MCA fluorescence | 300,000 compounds, 0.49% hits;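 active = inhibition above the mean of all tested compounds plus 3 SD, set per screening campaign, cut at about 17% in these data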;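 also: 0% = plate median of test compound wells and 100% = 1 µM Z-Phe-Ala-diazomethylketone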
PP5 inh – PP5 (human) phosphatase inhibition; purified PP5c, OMFP substrate fluorescence; inhibition, % at 6.7 µM; P53041; 320,000 compounds, 0.18% hits; AID 1987;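 active = inhibition above the campaign's mean inhibition across all tested compounds plus 3 SD, cut at about 9.5% in these data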;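 also: 0% = DMSO only and 100% = 100 µM cantharidin control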
core dimer inh – HCV core protein dimerization inhibition; TR-FRET GST/Flag-core106 dimerization, 1536-well; inhibition, % at 5 µM; 300,000 compounds, 0.33% hits;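 active = inhibition above the mean of all tested compounds plus 3 SD, set per screening campaign, cut at about 45% in these data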
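System – GST-tagged and Flag-tagged HCV core protein residues 1-106 · Repeats – one well for each compound · Technique – TR-FRET 671 and 617 nm emission · Doses – one concentration, 5 µM, in 0.5% DMSO · Times – 4 h, 22.5 °C incubation · Also added – Eu donor and XL665 acceptor anti-tag antibodies · Measure – percent inhibition of core106 dimerization signal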
Myeloid diff 2 – myeloid differentiation induction; ER-HoxA9 myeloid progenitors, lysozyme-GFP differentiation, flow cytometry; calls only at 10 µM; 360,000 compounds, 1% hits; AID 624256;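 active = normalized GFP-positive differentiation at or above the plate's own cutoff, the solvent-only control mean plus 3 SD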;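 also: cells exposed to compound for four days before flow analysis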
PP1 inh confirm – confirmation of human PP1 phosphatase inhibitors. shares compounds with PP1 inh. purified PP1alpha, OMFP substrate fluorescence. inhibition, % at 6.7 µM. 1,900 compounds, 52% hits;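 active = mean PP1 inhibition above a set limit taken from the earlier primary screen, cut at about 15% in these data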
PP5 counter – inhibits human PP5 phosphatase in PP1 counter-screen; shares compounds with PP1 inh; purified PP5c, OMFP fluorescence; inhibition, % at 6.7 µM; 1,900 compounds, 4% hits;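 active = mean PP5 inhibition over triplicate wells above about 9.5% taken from the earlier PP1 screen, limit read from the data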
NadD inh conf – confirmation of Staphylococcus aureus NadD inhibitors | shares compounds with NadD block | purified S. aureus NadD, colorimetric enzyme assay | inhibition, % at 20 µM | 2,000 compounds, 13% hits; in the data active = inhibition mostly above about 42%, no sharp cut-off; inactive = mostly below about 42%
Myeloid diff CP1 – promotes myeloid progenitor differentiation; shares compounds with Myeloid diff 2; ER-HoxA9 myeloid progenitors, GFP/Mac1 double-positive flow; calls only; 2,300 compounds, 2% hits;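 active = share of green or green-and-red cells above 9 and 9% in run 1 or 4 and 3% in run 2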
GFP autofluor – flagged as fluorescent in myeloid differentiation counter-screen; shares compounds with Myeloid diff 2; fluorescence response, % (concentration not given with the values); ER-HoxA9 myeloid progenitors, no estrogen, GFP autofluorescence flow cytometry; vehicle wells 0%, positive control 100%; 2,300 compounds, 7.4% hits;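 active = over 5% cells positive for green fluorescent reporter, or over 2% positive for both it and APC stain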;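 also: range taken on the double positive population between DMSO and positive control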
The depositor's hits bear a star; i = inactive; . = no result given; + = active, no number.

SMILES	NadD block	PP1 inh	Fh CTSL1 inh	PP5 inh	core dimer inh	Myeloid diff 2	NadD inh conf	others
COc1ccccc1NC(=O)C(=O)N/N=C(\C)CC(=O)Nc1ccc(OCc2ccccc2)cc1	11.6	19.1*	-0.3	4.0	8.6	i	.	PP1 inh confirm=24.4*;PP5 counter=-1.6
CCCCCCc1cc2cc(/C(N)=N/NC(=O)c3ccncc3)c(=O)oc2cc1O	61.1*	0.3	.	-0.2	.	i	8.3
c1ccc(N(c2ccccc2)c2nc(-n3ccnc3)nc(-n3ccnc3)n2)cc1	9.2	50.2*	-3.8	1.2	11.8	i	.	PP1 inh confirm=49.8*;PP5 counter=0.4
c1ccc(CNc2nc(-c3cccs3)nc3ccccc23)nc1	-1.2	1.8	2.9	2.8	8.4	i	.	Myeloid diff CP1=i;GFP autofluor=1.5
Oc1ccc(CNc2ccccc2)c2cccnc12	24.5	4.0	1.3	-0.9	-11.4	i	.
CC(C)=CCC/C(C)=C/CNC(=O)C[C@H]1C[C@H](C(=O)N2CCOCC2)[C@@]2(CCC3CCCC3)c3[nH]c4cc(-c5ccco5)ccc4c3CCN2C1=O	45.9*	.	.	.	.	i	11.5
CCn1nnnc1NCc1cccn1C	34.7*	11.2	2.6	1.6	4.5	i	22.1
CCN(CC)C(=O)C1=C(C)N(CCCOC)C(=O)C(CC(=O)NCCc2ccccn2)C1 (stereo not drawn)	-2.2	.	.	.	.	i	.
COc1ccc(Cc2nnc(NC(=O)Nc3cccc(OC)c3)s2)cc1	0.7	18.3*	-5.2	-1.0	2.6	i	.	PP1 inh confirm=15.4*;PP5 counter=-2.7
CCOC(=O)Cc1csc(NC(=O)c2sc3nc4ccc(CC)cc4cc3c2N)n1	15.9	30.1*	1.9	0.2	0.4	i	.	PP1 inh confirm=25.0*;PP5 counter=-2.2;Myeloid diff CP1=i;GFP autofluor=3.2
COc1ccc(C2/C(=C(/O)c3ccc(C)cc3)C(=O)C(=O)N2c2ccccn2)cc1OC (stereo not drawn)	0.8	3.8	7.6	-1.0	2.1	i	.
Cc1ccccc1NC(=O)c1ccco1	3.3	0.1	3.6	3.3	-7.5	i	.
COc1ccc(C(=O)c2sc3nc(-c4ccccc4)ccc3c2N)cc1OC	-2.4	19.7*	-0.9	0.1	10.8	+	.	PP1 inh confirm=13.2;PP5 counter=-4.3
CN(C)c1ccc(C(CNC(=O)COc2ccc(Cl)cc2)N2CCCC2)cc1 (stereo not drawn)	-10.7	-0.1	0.2	-1.2	-4.6	i	.
CCOC(=O)Cc1csc(NC(=O)c2sc3nc4cc(C)ccc4cc3c2N)n1	5.0	27.9*	5.3	1.1	-8.7	i	.	PP1 inh confirm=33.5*;PP5 counter=-1.5;Myeloid diff CP1=i;GFP autofluor=1.3
CCOc1ccc(N=Nc2c(=O)[nH]n3c(=O)c4c([nH]c23)CCCC4)cc1	31.7*	12.3	5.3	4.3	-4.0	+	23.5
O=C(COc1coc(CN2CCCc3ccccc32)cc1=O)Nc1ccc([N+](=O)[O-])cc1	22.7	20.9*	5.7	-2.5	13.2	+	.	PP1 inh confirm=4.3;PP5 counter=-3.8;Myeloid diff CP1=i;GFP autofluor=0.0
C#CCOCCOCCOCCNc1nc(N2CCN(C(=O)[C@H](Cc3ccc(O)cc3)n3cc([C@@H](N)C(C)CC)nn3)CC2)nc(N2CCN(C(=O)[C@H](Cc3cc4ccccc4[nH]3)n3cc([C@@H](N)Cc4ccc(O)cc4)nn3)CC2)n1 (stereo partly drawn)	.	21.7*	-4.3	4.2	-49.9	.	.	PP1 inh confirm=-10.4;PP5 counter=-1.5
O=Cc1cn(-c2ccccc2)nc1-c1cc2c(ccc3ccccc32)oc1=O	26.2	-0.3	4.1	-2.0	41.1	i	.
COc1ccc2ccccc2c1/C=N/NC(=O)c1nnn(-c2nonc2N)c1C(C)C	33.4*	0.1	-2.9	7.5	5.9	i	41.7*
CCc1ccc(C(=O)COC(=O)c2cccc(N3C(=O)c4c(C)nc5ccccc5c4C3=O)c2)cc1	36.3*	12.1	0.1	-1.6	30.3	i	2.7
COCCn1c(=NC(=O)c2cc(-c3cccs3)nc3ccccc23)sc2cc(S(N)(=O)=O)ccc21	51.9*	13.9	3.0	1.8	-30.6	i	56.7*
CCCS(=O)(=O)Nc1ccc(N2CCCCC2)c(S(=O)(=O)Nc2ccccc2OC)c1	4.5	.	.	.	.	i	.
Cc1ccc(Cn2c(C(C)Nc3nc(-c4ccc(Cl)c([N+](=O)[O-])c4)cs3)nc3cc(C(F)(F)F)ccc32)cc1 (stereo not drawn)	37.5*	-4.8	-5.5	-7.2	38.7	i	37.1
CC(Oc1ccc(Br)cc1)C(=O)Nc1nc(-c2ccccn2)cs1 (stereo not drawn)	7.9	31.0*	-0.5	5.5	11.1	+	.	PP1 inh confirm=32.2*;PP5 counter=-2.1;Myeloid diff CP1=i;GFP autofluor=0.0
SMILES	NadD block	PP1 inh	Fh CTSL1 inh	PP5 inh	core dimer inh	Myeloid diff 2	NadD inh conf	others
N#Cc1nc(-c2cccs2)oc1NCc1ccco1	0.9	1.0	4.5	0.9	-16.1	i	.	Myeloid diff CP1=i;GFP autofluor=0.5
NC(=O)Cn1c(=O)n(Cc2ccco2)c(=O)c2c3c(sc21)CCCCC3	2.6	5.5	4.3	-0.3	29.9	i	.
COc1ccc(-c2nn(-c3ccccc3)cc2/C=N/NC(=O)c2cccc(S(=O)(=O)Nc3ccccc3OC)c2)cc1	44.9*	8.3	3.3	4.2	37.3	i	30.9
Cc1ccc(C(=O)N/C(=C\c2ccc(-c3cc(Cl)ccc3Cl)o2)C(=O)NCc2cccnc2)cc1	28.2	18.4*	1.2	1.7	28.7	i	.	PP1 inh confirm=16.3*;PP5 counter=3.4
COc1ccc(/C=N/Nc2c(Cl)cc(Cl)cc2Cl)cc1CN1CCOCC1	4.7	-10.5	5.9	-1.9	9.4	i	.	Myeloid diff CP1=i;GFP autofluor=0.6
CCCCN(C(=O)c1cccc(S(=O)(=O)N(CC)c2ccccc2)c1)c1c(N)n(CC(C)C)c(=O)[nH]c1=O	-4.1	.	.	.	.	i	.
COC(=O)[C@@]1(Cc2ccc(F)cc2)[C@H]2c3cc(C(=O)N(C)C)n(CCCNc4ncc(C(F)(F)F)cc4Cl)c3C[C@H]2CN1C(=O)c1ccccc1	1.7	.	.	.	.	i	.
CC1=NN(c2ccccc2C)C(=O)C1	0.2	.	.	.	.	i	.	Myeloid diff CP1=i;GFP autofluor=0.0
O=C(N/N=C/c1ccccn1)c1cc(-c2ccc3ccccc3c2)n[nH]1	17.1	27.6*	-0.4	4.0	6.0	i	.	PP1 inh confirm=62.4*;PP5 counter=5.6;Myeloid diff CP1=i;GFP autofluor=0.5
CCOC(=O)C1=C(c2ccccc2)N=c2s/c(=C\c3cccc(O)c3)c(=O)n2C1c1cccs1 (stereo not drawn)	29.1	7.6	5.8	2.8	23.1	i	.
CCCCNc1c(-c2ccc(OC)c(Sc3ccc(OC)cc3)c2)nc2cnccn12	-2.2	.	.	.	.	i	.
COC(=O)C1C(=O)c2c([nH]c(C(=O)OCC3CCCO3)c2C)CC1C (stereo not drawn)	-5.7	-0.8	-1.5	1.9	-1.4	i	.	Myeloid diff CP1=i;GFP autofluor=0.3

From PubChem
